Experimental data as given in article PMC3556220 (Biochimica et biophysica acta, 2012).

Tests used:
[1] = test system: EGFR (Y^1068 phosphorylation); assay: Western blot of EGFR Tyr^1068 phosphorylation in BON cells; format: cell-based, human; settings: for stimulation of Y^1068 EGFR phosphorylation: Western blot, densitometry; for inhibition of NT-stimulated EGFR Y^1068 phosphorylation by antioxidant: NAC or Tiron pre-treatment (one range for both); for inhibition of Bn-analogue-stimulated EGFR Y^1068 phosphorylation by antioxidant: NAC or Tiron pre-treatment
Procedure, shortened: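 BON cells were stimulated with EGF 16 nM or peptides 1 µM for 30 min or over time courses; inhibitor sets used 1 h stimulation. Lysis was in pH 7.5 Triton/deoxycholate buffer with orthovanadate. Equal protein ran on 4–20% SDS-PAGE onto nitrocellulose. Probes: anti-phospho-EGFR Tyr1068 (1:1000, overnight 4 °C), tubulin loading control, HRP secondary, chemiluminescence on film, band densitometry. Mean ± SEM, 3–4 experiments.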

BON cells [2] = assay: MTT assay of BON cell growth; format: cell-based, human; settings: for stimulation of BON cell growth, MTT assay: 24 h incubation, serum-free medium, read at 595 nm, mean of 6 experiments
Procedure, shortened: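 BON cells (5 × 10^3/well) were grown 24 h in DMEM/F12K + 10% FBS, washed with PBS, then exposed 24 h to peptides/hormones in serum-free DMEM/F12K, with or without EGFR inhibitor at 1 μM. MTT (1.2 mM final) was present for the last 3 h. Formazan was dissolved in 0.04 N HCl/isopropanol for 5 min at RT and absorbance read at 595 nm. Mean ± SEM, 6 experiments.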

QGP-1 cells = assay: [^3H]-Thymidine uptake, QGP-1 cell growth; format: cell-based, human; settings: n = 6; for stimulation of cell growth, [^3H]-Thymidine incorporation: 24 h, serum-free medium, EGFR-dependent
Procedure, shortened: (§1)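 Plating: BON 1.5 × 10^5/well in DMEM/F12K; QGP-1 4 × 10^4/well in RPMI; both with 10% FBS. After 24 h, cells were serum-starved 24 h, then exposed 24 h to peptides/hormones with or without EGFR inhibitor at 1 µM. [3H]-thymidine was present for the final 6 h. Cells were washed in ice-cold PBS, precipitated in 5% TCA (30 min, 4 °C), dissolved in 0.5 N NaOH/0.5% SDS and scintillation-counted. Mean ± SEM, 6 experiments.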

BON cells [3] = settings: cited from earlier work; for induction of apoptosis: BON cells
non-endocrine tumors = settings: cited from earlier work
[4] = test system: progressive metastatic NETs; settings: phase II trial, patients with progressive metastatic NETs; cited from earlier work
[5] = test system: non-small-cancer lung cells / lung cancer; settings: cited from earlier work
HNSCC = settings: cited from earlier work; for cell proliferation: HNSCC
[6] = test system: rat insulinoma cell lines; settings: cited from earlier work
prostate cancer cells = settings: cited from earlier work
[7] = test system: pancreatic adenocarcinoma cells; settings: cited from earlier work
KRJ-I cells = settings: cited from earlier work
NCH720 cells = settings: broncho-pulmonary NET cell line; cited from earlier work
BON cells [8] = assay: [^3H]-Thymidine uptake, BON cell growth; format: cell-based, human; settings: 24 h incubation, serum-free medium, mean of 6 experiments
Procedure, shortened: as §1

BON cells [9] = assay: BON cell growth, galanin and CCK/gastrin; format: cell-based, human; settings: data not shown
Procedure, shortened: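 BON cells are grown in DMEM/F12K with 10% FBS, then washed and serum-starved, and test compound is added for 24 h. For the MTT read-out, 5×10^3 cells/well get 1.2 mM MTT (final) for the last 3 h, are lysed in 0.04N HCl/isopropanol, and are read at 595 nm. For thymidine uptake, 1.5×10^5 cells/well are starved 24 h and pulsed with [3H]-thymidine for the final 6 h. Samples are TCA-precipitated, solubilised in NaOH/SDS, and scintillation-counted.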

## Nc1ncnc2c1cnn2-c1ccccc1 [PP3]
[1]; inhibitor 10 μM, Bn-analogue 1 μM, 1 h, n = 4
  reduction of Bn-analogue-stimulated Y^1068 EGFR phosphorylation: but not PP3, an inactive PP2 analogue
[1]; inhibitor 10 μM, NT 1 μM, 1 h, n = 4
  reduction of NT-stimulated Y^1068 EGFR phosphorylation: but not PP3, an inactive PP2 analogue

## COc1cc2ncnc(Nc3cccc(Cl)c3)c2cc1OC [AG1478]
BON cells [2]; BON cells, AG1478 1 μM pre-treatment, 24 h, n = 6
  inhibition of growth stimulated by each GI hormone, EGF or TGFα, MTT assay: completely inhibited
QGP-1 cells; AG1478 1 μM pre-treatment, [^3H]-Thymidine uptake
  inhibition of the increase of cell growth induced by the GI hormones: blocked the increase of cell growth
[1]; AG1478 1 μM, stimulant Bn-analogue, 30 min, n = 4
  inhibition of Bn-analogue-stimulated Y^1068 EGFR phosphorylation: inhibited completely
[1]; AG1478 1 μM, stimulant EGF, 30 min, n = 4
  inhibition of EGF-stimulated Y^1068 EGFR phosphorylation: 88%
[1]; AG1478 1 μM, stimulant NT, 30 min, n = 4
  inhibition of NT-stimulated Y^1068 EGFR phosphorylation: inhibited completely
BON cells [3]
  induction of apoptosis: induces apoptosis
  BON cell basal proliferation: completely blocks BON cell basal proliferation
non-endocrine tumors
  inhibition of cell growth stimulated by various GI hormones/neurotransmitters: able to inhibit cell growth

## COc1cc2ncnc(Nc3ccc(F)c(Cl)c3)c2cc1OCCCN1CCOCC1 [Gefitinib]
BON cells [3]
  induction of apoptosis: induces apoptosis
  BON cell basal proliferation: completely blocks BON cell basal proliferation
[4]
  tumor stabilization: stabilization of the tumors

## NMB: stimulates cell proliferation in non-small-cancer lung cells
[5]
  cell proliferation: stimulate cell proliferation
HNSCC
  cell proliferation: stimulate cell proliferation

## epiregulin: epiregulin, an EGFR ligand
[6]
  cell growth: stimulates cell growth

## bombesin
[5]
  cell proliferation: stimulate cell proliferation
HNSCC
  cell proliferation: stimulate cell proliferation

## CN(C)CCCn1cc(C2=C(c3c[nH]c4ccccc34)C(=O)NC2=O)c2ccccc21 [GF 109203X]
[1]; GF 109203X pre-treatment, NT 1 μM, 1 h, n = 3
  inhibition of NT-stimulated EGFR Y^1068 phosphorylation by PKC inhibitor: 77%

## neurotensin [NT]
QGP-1 cells
  stimulation of cell growth, [^3H]-Thymidine incorporation: stimulated cell growth
[1]; 1 μM, 30 min, n = 4
  stimulation of Y^1068 EGFR phosphorylation: significantly stimulated
[1]; 1 μM, n = 4
  maximal increase of EGFR Y^1068 phosphorylation, dose-response: 2.6 fold
[1]; Bn-analogue or NT
  peak time of Y^1068 EGFR tyrosine phosphorylation: 60 min
Prostate cancer cells
  cell growth: stimulate cell growth
[7]
  cell growth: stimulate cell growth

## NCCc1c[nH]c2ccc(O)cc12 [serotonin]
KRJ-I cells
  cell proliferation of KRJ-I: stimulates cell proliferation
NCH720 cells
  cell proliferation: stimulates cell proliferation

## EGF: Human EGF (Recombinant, E. coli)
BON cells [2]
  stimulation of BON cell growth, MTT assay: 30%
BON cells [8]
  growth stimulated, [^3H]-Thymidine assessment: 32%
QGP-1 cells
  stimulation of cell growth, [^3H]-Thymidine incorporation: able to stimulate BON cell growth, as well as in QGP-1 cells
[1]; 16 nM, 30 min, n = 4
  stimulation of Y^1068 EGFR phosphorylation: significantly stimulated
[1]; EGF
  peak time of Y^1068 EGFR tyrosine phosphorylation: 2 min
[1]; EGF 16 nM, n = 4
  t1/2 of Y^1068 EGFR phosphorylation: 3 min
BON cells [3]
  growth of BON cells: can stimulate growth of both KRJ-I cells and BON cells
BON cells [3]; previous studies
  stimulation of BON cell proliferation (previous studies): stimulates cell proliferation
KRJ-I cells
  growth of KRJ-I cells: can stimulate growth of both KRJ-I cells and BON cells

## COc1cc2ncnc(Nc3cccc(Br)c3)c2cc1OC [PD153035]
non-endocrine tumors
  inhibition of cell growth stimulated by various GI hormones/neurotransmitters: able to inhibit cell growth

## galanin (GWTLNSAGYLLGPHAVGNHRSFSDKNGLTS; Galanin; UniProt P22466 33-62, looked up)
BON cells [9]
  effect on cell growth: did not exert any effect on cell growth

## bradykinin (RPPGFSPFR; Bradykinin; UniProt P01042 381-389, looked up)
QGP-1 cells
  stimulation of cell growth, [^3H]-Thymidine incorporation: able to stimulate BON cell growth, as well as in QGP-1 cells
[1]; 1 μM, 30 min, n = 4
  stimulation of Y^1068 EGFR phosphorylation: significantly stimulated
HNSCC; through its B2 receptor
  growth of HNSCC: stimulates growth of HNSCC

## CNC(=O)[C@H](Cc1c[nH]c2ccccc12)NC(=O)[C@@H](CC(=O)NO)CC(C)C [GM 6001]
[1]; GM 6001 pre-treatment, Bn-analogue 1 μM, 1 h, n = 3
  reduction of Bn-analogue-stimulated EGFR Y^1068 phosphorylation by MMP inhibitor: 75%
[1]; GM 6001 pre-treatment, NT 1 μM, 1 h, n = 3
  reduction of NT-stimulated EGFR Y^1068 phosphorylation by MMP inhibitor: 60%

## O=S(=O)(O)c1cc(O)c(O)c(S(=O)(=O)O)c1 [Tiron]
[1]; NT 1 μM, 1 h, n = 3
  inhibition of NT-stimulated EGFR Y^1068 phosphorylation by antioxidant: 37–45%
[1]; Bn-analogue 1 μM, 1 h, n = 3
  inhibition of Bn-analogue-stimulated EGFR Y^1068 phosphorylation by antioxidant: 85%

## TGFα: TGFα, BioVision
BON cells [2]
  stimulation of BON cell growth, MTT assay: 40%
BON cells [8]
  growth stimulated, [^3H]-Thymidine assessment: 42%
QGP-1 cells
  stimulation of cell growth, [^3H]-Thymidine incorporation: stimulated cell growth
[1]; 3.6 nM, 30 min, n = 4
  stimulation of Y^1068 EGFR phosphorylation: significantly stimulated
KRJ-I cells
  growth of KRJ-I cells: increase cell growth

## CC(=O)N[C@@H](CS)C(=O)O [N-acetylcysteine]
[1]; NT 1 μM, 1 h, n = 3
  inhibition of NT-stimulated EGFR Y^1068 phosphorylation by antioxidant: 37–45%
[1]; Bn-analogue 1 μM, 1 h, n = 3
  inhibition of Bn-analogue-stimulated EGFR Y^1068 phosphorylation by antioxidant: 85%

## TGFβ
KRJ-I cells
  growth of KRJ-I cells: increase cell growth

## [DTyr^6, β Ala^11, Phe^13, Nle^14]Bn (6–14) [Bn-analogue]
QGP-1 cells
  stimulation of cell growth, [^3H]-Thymidine incorporation: stimulated cell growth
[1]; 1 μM, 30 min, n = 4
  stimulation of Y^1068 EGFR phosphorylation: significantly stimulated
[1]; 1 μM, n = 4
  maximal increase of EGFR Y^1068 phosphorylation, dose-response: 2.4 fold
[1]; Bn-analogue or NT
  peak time of Y^1068 EGFR tyrosine phosphorylation: 60 min
[1]; time course, 1 μM, 62 min (NT data not shown), n = 4
  increase of EGFR phosphorylation at 62 min: 3.4 fold
